Source: PubChem (Broad Institute)
This excerpt belongs to a sample that is enriched for hits.
E-selectin induc – E-selectin induction in HUVECs, primary screen, imaging, HUVEC, immunofluorescence imaging, single point; P16581; normalized: neutral wells 0, TNF-alpha wells 100; activation, % at 7.58 µM; 0.37% of 260,000 active; AID 686992, 2013;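 active = mean E-selectin-positive cell signal at least 10% of the positive control, reached in at least 60% of replicates, without over 20% cell loss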
Target sequence (P16581 whole entry, looked up): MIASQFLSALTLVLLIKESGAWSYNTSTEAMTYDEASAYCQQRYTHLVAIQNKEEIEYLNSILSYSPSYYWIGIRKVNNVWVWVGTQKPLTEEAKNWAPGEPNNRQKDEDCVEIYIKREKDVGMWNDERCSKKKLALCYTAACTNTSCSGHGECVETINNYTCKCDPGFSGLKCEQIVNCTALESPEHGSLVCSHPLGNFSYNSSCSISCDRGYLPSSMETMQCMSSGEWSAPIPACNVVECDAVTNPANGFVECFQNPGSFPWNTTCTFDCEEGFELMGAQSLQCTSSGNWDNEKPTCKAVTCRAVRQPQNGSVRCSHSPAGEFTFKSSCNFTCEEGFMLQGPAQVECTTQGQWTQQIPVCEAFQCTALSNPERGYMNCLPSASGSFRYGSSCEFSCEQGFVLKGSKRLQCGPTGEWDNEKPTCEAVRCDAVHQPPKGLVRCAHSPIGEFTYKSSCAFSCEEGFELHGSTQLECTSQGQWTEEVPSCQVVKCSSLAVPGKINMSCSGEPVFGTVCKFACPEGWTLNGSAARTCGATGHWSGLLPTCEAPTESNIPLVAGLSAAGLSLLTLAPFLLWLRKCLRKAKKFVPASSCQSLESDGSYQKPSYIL
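Test system – human umbilical vein endothelial cells (HUVEC), E-selectin induction · Input – 3,000 HUVEC seeded per well · Buffer or medium – EGM-2, gelatin · Compound dosing – single-point compound dose · Detection – immunofluorescence imaging · Measure – percent E-selectin-positive cells · Controls – TNF-alpha high, DMSO low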
Xi reactivation – activators of inactive X chromosome reactivation, primary screen, imaging, XiGFP fibroblasts, GFP high-content imaging, set 2; XiGFP mouse fibroblasts, % GFP-positive cells imaging, 3 d; cells co-treated with 5-aza-dC sensitizer; scaled so ellipticine positive control = 100%; activation, % at 7.58 µM; 0.055% of 360,000 active; AID 743238, 2013;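 active = mean normalized replicate activation at least 10% and every replicate at or above 10%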;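 note: 0% = median of on-plate neutral control wells and 100% = ellipticine 6 µM median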
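Assay system – SV40-immortalized XiGFP fibroblast cells, line 68-5-11 · Buffer or medium – DMEM supplemented with 5-aza-dC as sensitizing agent · Dosing – one concentration, pinned · Benchmarks – positive control ellipticine, 6 µM final · Times – 3 days compound exposure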
* = called active by the depositor; nt = no result given.

SMILES	E-selectin induc	Xi reactivation
COc1ccccc1N1CCN(C(=O)C(C)NC(=O)c2ccco2)CC1 (centres undefined)	0	0
Cc1nc(NC(=O)C(Cl)Cl)sc1C(=O)N(C)C	nt	12*
CN(C(=O)COC(=O)c1n[nH]c(=O)c2ccccc12)c1ccccc1	38*	0
COCC(=O)N1[C@H](C#N)[C@@H](c2ccccc2-c2cccc(OC)c2)[C@@H]1CO	0	0
COc1ccc(NC(=O)Nc2ccc3c(c2)C(=O)N([C@H](C)CO)C[C@H](C)[C@@H](CN(C)S(=O)(=O)c2c(C)noc2C)O3)cc1	nt	0
CCOc1ccc(S(=O)(=O)N2CCC(C(=O)NCc3cccnc3)CC2)cc1	41*	0
CO[C@H]1CN(C)C(=O)c2cc(NC(C)=O)ccc2OC[C@@H](C)N(C(=O)CN2CCOCC2)C[C@H]1C	0	1
CO[C@H]1CN(C)C(=O)c2ccc(NC(=O)c3ccccc3F)cc2OC[C@H](C)N(C(C)=O)C[C@H]1C	0	0
CN(C)c1cccc(C(=O)NCc2ccc3c(c2)OCO3)c1	29*	0
CN(C)c1ccc(/C=C2\CCC/C(=C\c3ccccc3)C2=O)cc1	nt	0
CN1C(=O)c2cc(NC(=O)NCc3ccccc3)ccc2OC[C@H]2O[C@H](CC(=O)O)CC[C@H]21	0	0
CCN(CC)P(=O)(Nc1ccc(Br)cc1)c1c(C)nn(CCC#N)c1NC(=O)c1ccc(Cl)cc1 (centres undefined)	50*	0
COc1cc(/C=N\Nc2nc3ccccc3[nH]2)cc(OC)c1OC	-2	nt
C[C@H](CO)N1C[C@H](C)[C@@H](CN(C)S(=O)(=O)c2ccc(F)cc2)Oc2ccc(NS(C)(=O)=O)cc2CC1=O	311*	0
C[C@@H]1CN([C@H](C)CO)C(=O)c2cc(NS(=O)(=O)c3cn(C)cn3)ccc2O[C@H]1CN(C)Cc1ccncc1	92*	0
C[C@@H]1CN([C@H](C)CO)C(=O)Cc2cc(NS(=O)(=O)c3ccccc3)ccc2O[C@H]1CN(C)S(=O)(=O)c1cn(C)cn1	-3	0
CCC(=O)N1[C@H](CO)[C@H](c2ccc(C3=CCCCC3)cc2)[C@@H]1CN(C)C(C)=O	0	0
CCc1cccc(C)c1NC(=O)CCCN1C(=O)NC(C)(C)C1=O	27*	0
CCN1CCc2c(sc(NC(=O)c3ccc(C(=O)c4ccccc4)cc3)c2C(N)=O)C1	nt	0
COc1ccc(S(=O)(=O)N(C)C[C@@H]2Oc3ccc(NC(=O)c4ccncc4)cc3C(=O)N([C@H](C)CO)C[C@@H]2C)cc1	18	0
CN(C)c1ccc(/C=C/C=N/Nc2nc(N3CCOCC3)nc(N3CCOCC3)n2)cc1	63*	0
COc1cc(NC(=S)N2CCOCC2)c(OC)cc1Cl	26*	0
O=S(=O)(Nc1cccc(S(=O)(=O)N2CCCC2)c1)c1ccc(Cl)s1	2	0
C[C@@H]1CN([C@@H](C)CO)C(=O)Cc2cc(NS(=O)(=O)c3ccc(F)cc3)ccc2O[C@@H]1CN(C)S(=O)(=O)c1ccc(F)cc1	0	0
Cc1ccc(CNC(=O)c2cccc3c2C(=O)c2ccc(N4CCCCC4)cc2S3(=O)=O)cc1	0	0
SMILES	E-selectin induc	Xi reactivation
O=C(C[C@H]1CC[C@@H]2[C@H](COC[C@@H](O)CN2C(=O)c2ccccn2)O1)NC1CCC1	0	0
Cc1ccc(C(=O)Nc2nc(-c3ccccn3)cs2)o1	nt	0
CN(Cc1ccsc1)C(=O)CCc1nnc(Cc2c[nH]c3ccccc23)o1	nt	0
COc1ccc2sc(-c3ccccc3OC)c(-c3ccc(O)cc3)c2c1	42*	0
CN1C(=O)c2cc(NS(C)(=O)=O)ccc2OC[C@@H]2O[C@H](CC(=O)NCc3ccc(-c4ccccc4)cc3)CC[C@H]21	1	0
C[C@H]1CN([C@@H](C)CO)C(=O)Cc2cc(NC(=O)C3CC3)ccc2O[C@H]1CN(C)Cc1ccc2c(c1)OCO2	-12	0
COCC(=O)N(C)C[C@H]1Oc2cc(-c3ccc(F)cc3)ccc2S(=O)(=O)N([C@@H](C)CO)C[C@H]1C	125*	0
C[C@H]1CN([C@@H](C)CO)C(=O)c2cccc(NS(=O)(=O)c3cccs3)c2O[C@@H]1CN(C)Cc1ccc(C(=O)Nc2ccccc2N)cc1	392*	0
CN(C)C(=O)C[C@@H]1C[C@@H]2c3cc(NS(C)(=O)=O)ccc3O[C@@H]2[C@H](CO)O1	1	0
C[C@@H]1CN([C@@H](C)CO)C(=O)c2cccc(NC(=O)CCCCCC(=O)Nc3ccccc3N)c2O[C@@H]1CN(C)Cc1ccc(Cl)c(Cl)c1	-3	-1
C[C@@H]1CN([C@@H](C)CO)C(=O)c2cc(NC(=O)Cn3cnnn3)ccc2O[C@H]1CN(C)Cc1ccc(-c2ccccc2)cc1	0	0
Cc1cc(C(=O)N/N=C/C=C/c2ccc(Br)cc2)n[nH]1	0	0
C[C@H]1CN([C@@H](C)CO)C(=O)c2cc(C#CC3CCCCC3)cnc2O[C@H]1CN(C)CC1CC1	0	0
CO[C@H]1CN(C)C(=O)c2cc(NC(=O)Nc3ccc(Cl)cc3)ccc2OC[C@H](C)NC[C@H]1C	66*	0
O=C(NCC[C@H]1CC[C@@H](NS(=O)(=O)Cc2ccccc2)[C@@H](CO)O1)C1CC1	0	0
C[C@@H]1CCCCO[C@@H](CN(C)C(=O)Nc2ccc3c(c2)OCO3)[C@H](C)CN([C@@H](C)CO)C(=O)c2cc(NC(=O)c3ccccc3)ccc2O1	0	0
COc1ccc(S(=O)(=O)NN(C)C(=O)c2nn(-c3ccccc3)ccc2=O)cc1	27*	0
C[C@H]1CCCCO[C@@H](CN(C)C(=O)Nc2ccc3c(c2)OCO3)[C@@H](C)CN([C@@H](C)CO)C(=O)c2cc(NS(=O)(=O)c3cn(C)cn3)ccc2O1	0	0
CCc1nn(CCCC(=O)N2CCC(C)CC2)c(=O)c2cc3occc3n12	nt	0
CCCC#Cc1cnc2c(c1)C(=O)N([C@@H](C)CO)C[C@H](C)[C@@H](CN(C)C(=O)CN1CCOCC1)O2	-1	-1
CCCCNc1ccc2c3c(cccc13)C(=O)N(CCCC)C2=O	0	123*
COc1ccc(NC(=O)N[C@@H]2CC[C@H](CC(=O)NC3CCC3)O[C@@H]2CO)cc1	1	0
CC(C)NC(=O)N(C)C[C@H]1Oc2ccc(NC(=O)CCN3CCOCC3)cc2C(=O)N([C@@H](C)CO)C[C@H]1C	46*	0
Cc1ccccc1OCC(O)Cn1c(Br)nc2c1c(=O)n(C)c(=O)n2C (centres undefined)	51*	0
O=C(C[C@@H]1CC[C@@H](NC(=O)CN2CCOCC2)[C@H](CO)O1)NC1CCCCC1	0	-1
COCC(=O)Nc1ccc2c(c1)C(=O)N(C)C[C@H](OC)[C@H](C)CN(C(C)=O)[C@H](C)CO2	0	0
Cc1cccc(NC(=O)c2cc(C)nc3ccccc23)c1	61*	0
C[C@@H]1CN([C@H](C)CO)C(=O)c2cccc(NS(=O)(=O)c3cn(C)cn3)c2O[C@H]1CN(C)C(=O)Nc1ccc(F)cc1	410*	0
CCS(=O)(=O)Nc1ccc2c(c1)C(=O)N(C)[C@H]1CC[C@@H](CC(=O)Nc3ccccc3)O[C@@H]1CO2	0	0
CO[C@H]1CN(C)C(=O)c2cc(NC(=O)NC(C)C)ccc2OC[C@@H](C)N(Cc2cncnc2)C[C@@H]1C	0	0
